From ChEMBL document CHEMBL4270612, “Discovery of dual GyrB/ParE inhibitors active against Gram-negative bacteria” (Eur J Med Chem, 2018)

Experiments:
DNA gyrase subunit B = DNA gyrase subunit B (Escherichia coli, UniProt P0AES6); experiment: Inhibition of Escherichia coli GyrB (1 to 220 residues) expressed in Escherichia coli BL21(DE3)
[1] = target: DNA topoisomerase 4 subunit B (Escherichia coli K-12, UniProt P20083); experiment: Inhibition of Escherichia coli ParE
Pseudomonas aeruginosa [2] = experiment: Antibacterial activity against Pseudomonas aeruginosa PAO1 after 24 hrs by broth microdilution method; format: functional; conditions: PAO1, 24 h
Procedure, shortened: (§1)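 Broth microdilution per CLSI. Bacterial suspension adjusted to 1×10^6 CFU/mL in cation-adjusted Mueller–Hinton broth and mixed 1:1 with 2-fold serial compound dilutions. Final DMSO 2.5% v/v. Plates incubated at 35 °C with shaking at 140 rpm for 24 h.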

Escherichia coli = experiment: Antibacterial activity against Escherichia coli after 24 hrs by broth microdilution method; format: functional; procedure, shortened: as §1
Acinetobacter baumannii [3] = experiment: Antibacterial activity against Acinetobacter baumannii ARC3495 after 24 hrs by broth microdilution method; format: functional; conditions: ARC3495, 24 h; procedure, shortened: as §1
Klebsiella pneumoniae = experiment: Antibacterial activity against Klebsiella pneumoniae ARC1865 after 24 hrs by broth microdilution method; format: functional; conditions: ARC1865, 24 h; procedure, shortened: as §1
Haemophilus influenzae = experiment: Antibacterial activity against Haemophilus influenzae ATCC 49247 after 24 hrs by broth microdilution method; format: functional; conditions: ATCC 49247, 24 h; procedure, shortened: as §1
Enterobacter cloacae = experiment: Antibacterial activity against Enterobacter cloacae ARC3528 after 24 hrs by broth microdilution method; format: functional; conditions: ARC3528, 24 h; procedure, shortened: as §1
Staphylococcus aureus [4] = experiment: Antibacterial activity against Staphylococcus aureus ATCC 29213 after 24 hrs by broth microdilution method; format: functional; conditions: ATCC 29213, 24 h; procedure, shortened: as §1
Staphylococcus aureus [5] = experiment: Antibacterial activity against methicillin-resistant Staphylococcus aureus FQ-R after 24 hrs by broth microdilution method; format: functional
Procedure, shortened: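 Broth microdilution per CLSI. Bacterial suspensions adjusted to 1×10^6 CFU/mL in cation-adjusted Mueller–Hinton broth, mixed 1:1 with 2-fold serial compound dilutions (final DMSO 2.5% v/v). Incubation 35 °C, 140 rpm, 24 h.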

Streptococcus pyogenes = experiment: Antibacterial activity against Streptococcus pyogenes ARC838 after 24 hrs by broth microdilution method; format: functional; conditions: ARC838, 24 h
Procedure, shortened: (§2)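 Broth microdilution per CLSI. Bacterial suspension adjusted to 1×10^6 CFU/mL in cation-adjusted Mueller–Hinton broth and mixed 1:1 with 2-fold serial compound dilutions. Plates incubated at 35 °C with shaking at 140 rpm for 24 h.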

Streptococcus pneumoniae = experiment: Antibacterial activity against Streptococcus pneumoniae ATCC 49619 after 24 hrs by broth microdilution method; format: functional; conditions: ATCC 49619, 24 h; procedure, shortened: as §1
Enterococcus faecalis = experiment: Antibacterial activity against Enterococcus faecalis ATCC 29212 after 24 hrs by broth microdilution method; format: functional; conditions: ATCC 29212, 24 h; procedure, shortened: as §1
Candida albicans = experiment: Antifungal activity against Candida albicans ATCC 90028 after 24 hrs by broth microdilution method; format: functional; conditions: ATCC 90028, 24 h
Pseudomonas aeruginosa [6] = experiment: Antibacterial activity against Pseudomonas aeruginosa ARC3505 after 24 hrs by broth microdilution method; format: functional; conditions: ARC3505, 24 h; procedure, shortened: as §1
Pseudomonas aeruginosa [7] = experiment: Antibacterial activity against Pseudomonas aeruginosa ARC3506 after 24 hrs by broth microdilution method; format: functional; conditions: ARC3506, 24 h; procedure, shortened: as §1
Pseudomonas aeruginosa [8] = experiment: Antibacterial activity against Pseudomonas aeruginosa ARC3511 after 24 hrs by broth microdilution method; format: functional; conditions: ARC3511, 24 h; procedure, shortened: as §2
Pseudomonas aeruginosa [9] = experiment: Antibacterial activity against Pseudomonas aeruginosa ARC3514 after 24 hrs by broth microdilution method; format: functional; conditions: ARC3514, 24 h; procedure, shortened: as §2
Pseudomonas aeruginosa [10] = experiment: Antibacterial activity against Pseudomonas aeruginosa ARC3611 after 24 hrs by broth microdilution method; format: functional; conditions: ARC3611, 24 h; procedure, shortened: as §1
Pseudomonas aeruginosa [11] = experiment: Antibacterial activity against Pseudomonas aeruginosa ARC3727 after 24 hrs by broth microdilution method; format: functional; conditions: ARC3727, 24 h; procedure, shortened: as §2
Pseudomonas aeruginosa [12] = experiment: Antibacterial activity against Pseudomonas aeruginosa ARC3729 after 24 hrs by broth microdilution method; format: functional; conditions: ARC3729, 24 h; procedure, shortened: as §1
Pseudomonas aeruginosa [13] = experiment: Antibacterial activity against Pseudomonas aeruginosa ARC3756 after 24 hrs by broth microdilution method; format: functional; conditions: ARC3756, 24 h; procedure, shortened: as §2
Pseudomonas aeruginosa [14] = experiment: Antibacterial activity against Pseudomonas aeruginosa ARC3925 after 24 hrs by broth microdilution method; format: functional; conditions: ARC3925, 24 h; procedure, shortened: as §2
Pseudomonas aeruginosa [15] = experiment: Antibacterial activity against Pseudomonas aeruginosa ARC4063 after 24 hrs by broth microdilution method; format: functional; conditions: ARC4063, 24 h; procedure, shortened: as §2
Pseudomonas aeruginosa [16] = experiment: Antibacterial activity against Pseudomonas aeruginosa ARC4068 after 24 hrs by broth microdilution method; format: functional; conditions: ARC4068, 24 h; procedure, shortened: as §2
Acinetobacter baumannii [17] = experiment: Antibacterial activity against Acinetobacter baumannii ARC2674 after 24 hrs by broth microdilution method; format: functional; conditions: ARC2674, 24 h; procedure, shortened: as §1
Acinetobacter baumannii [18] = experiment: Antibacterial activity against Acinetobacter baumannii ARC2675 after 24 hrs by broth microdilution method; format: functional; conditions: ARC2675, 24 h; procedure, shortened: as §2
Acinetobacter baumannii [19] = experiment: Antibacterial activity against Acinetobacter baumannii ARC2780 after 24 hrs by broth microdilution method; format: functional; conditions: ARC2780, 24 h; procedure, shortened: as §2
Acinetobacter baumannii [20] = experiment: Antibacterial activity against Acinetobacter baumannii ARC2781 after 24 hrs by broth microdilution method; format: functional; conditions: ARC2781, 24 h; procedure, shortened: as §2
Acinetobacter baumannii [21] = experiment: Antibacterial activity against Acinetobacter baumannii ARC2782 after 24 hrs by broth microdilution method; format: functional; conditions: ARC2782, 24 h; procedure, shortened: as §1
Acinetobacter baumannii [22] = experiment: Antibacterial activity against Acinetobacter baumannii ARC3484 after 24 hrs by broth microdilution method; format: functional; conditions: ARC3484, 24 h; procedure, shortened: as §2
Acinetobacter baumannii [23] = experiment: Antibacterial activity against Acinetobacter baumannii ARC3485 after 24 hrs by broth microdilution method; format: functional; conditions: ARC3485, 24 h; procedure, shortened: as §1
Acinetobacter baumannii [24] = experiment: Antibacterial activity against Acinetobacter baumannii ARC3486 after 24 hrs by broth microdilution method; format: functional; conditions: ARC3486, 24 h; procedure, shortened: as §1
Acinetobacter baumannii [25] = experiment: Antibacterial activity against Acinetobacter baumannii ARC3489 after 24 hrs by broth microdilution method; format: functional; conditions: ARC3489, 24 h; procedure, shortened: as §1
Acinetobacter baumannii [26] = experiment: Antibacterial activity against Acinetobacter baumannii ARC3492 after 24 hrs by broth microdilution method; format: functional; conditions: ARC3492, 24 h; procedure, shortened: as §2
Acinetobacter baumannii [27] = experiment: Antibacterial activity against Acinetobacter baumannii ARC3493 after 24 hrs by broth microdilution method; format: functional; conditions: ARC3493, 24 h; procedure, shortened: as §1
Acinetobacter baumannii [28] = experiment: Antibacterial activity against Acinetobacter baumannii ARC3513 after 24 hrs by broth microdilution method; format: functional; conditions: ARC3513, 24 h; procedure, shortened: as §1
Acinetobacter baumannii [29] = experiment: Antibacterial activity against Acinetobacter baumannii ARC3515 after 24 hrs by broth microdilution method; format: functional; conditions: ARC3515, 24 h; procedure, shortened: as §1
Acinetobacter baumannii [30] = experiment: Antibacterial activity against Acinetobacter baumannii ARC3657 after 24 hrs by broth microdilution method; format: functional; conditions: ARC3657, 24 h; procedure, shortened: as §1
Acinetobacter baumannii [31] = experiment: Antibacterial activity against Acinetobacter baumannii ARC3658 after 24 hrs by broth microdilution method; format: functional; conditions: ARC3658, 24 h; procedure, shortened: as §1
Acinetobacter baumannii [32] = experiment: Antibacterial activity against Acinetobacter baumannii ARC3659 after 24 hrs by broth microdilution method; format: functional; conditions: ARC3659, 24 h; procedure, shortened: as §1
Acinetobacter baumannii [33] = experiment: Antibacterial activity against Acinetobacter baumannii ARC3882 after 24 hrs by broth microdilution method; format: functional; conditions: ARC3882, 24 h; procedure, shortened: as §1
[34] = Thermodynamic solubility of the compound at pH 7.4; format: physicochemical; conditions: buffer, read-out: Therm_solubility
[35] = Protein binding in human plasma; format: ADME, cell-free; conditions: read-out: PPB (converted)
[36] = Growth inhibition of human A549 cells; format: cell-based

DNA topoisomerase 4 subunit B, sequence (P20083 whole entry): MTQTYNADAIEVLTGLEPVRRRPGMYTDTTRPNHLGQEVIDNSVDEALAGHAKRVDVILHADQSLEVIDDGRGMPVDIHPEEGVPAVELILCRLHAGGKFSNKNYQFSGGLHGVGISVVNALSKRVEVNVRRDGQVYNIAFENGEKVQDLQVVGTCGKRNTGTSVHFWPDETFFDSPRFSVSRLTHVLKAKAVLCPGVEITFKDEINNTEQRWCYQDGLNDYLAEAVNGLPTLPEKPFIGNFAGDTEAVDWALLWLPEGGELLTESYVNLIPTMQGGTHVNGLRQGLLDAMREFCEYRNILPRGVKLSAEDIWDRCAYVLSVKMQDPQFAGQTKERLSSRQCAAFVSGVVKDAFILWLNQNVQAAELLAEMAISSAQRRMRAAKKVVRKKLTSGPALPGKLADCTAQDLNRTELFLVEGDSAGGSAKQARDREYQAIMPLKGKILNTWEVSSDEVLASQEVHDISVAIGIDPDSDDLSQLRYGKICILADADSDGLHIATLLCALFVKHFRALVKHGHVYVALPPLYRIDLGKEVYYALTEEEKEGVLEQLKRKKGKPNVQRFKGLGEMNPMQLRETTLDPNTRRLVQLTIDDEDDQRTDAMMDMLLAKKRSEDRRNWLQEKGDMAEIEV

CCNC(=O)Nc1cc(-c2nc(C3CC3)cs2)c(-c2cc(-c3n[nH]c(=O)o3)cnc2N2C3CCC2CN(C)C3)cn1
1 µg/mL: MIC (Pseudomonas aeruginosa [8]) | MIC (Acinetobacter baumannii [21]) | MIC (Acinetobacter baumannii [25]) | MIC (Acinetobacter baumannii [26]) | MIC (Acinetobacter baumannii [27]) | MIC (Acinetobacter baumannii [31]) | MIC (Acinetobacter baumannii [32]) | MIC (Acinetobacter baumannii [33])
0.149: fraction unbound [35]
4 µg/mL: MIC (Pseudomonas aeruginosa [6]) | MIC (Pseudomonas aeruginosa [10]) | MIC (Pseudomonas aeruginosa [11]) | MIC (Pseudomonas aeruginosa [12]) | MIC (Pseudomonas aeruginosa [13]) | MIC (Pseudomonas aeruginosa [14]) | MIC (Pseudomonas aeruginosa [15]) | MIC (Pseudomonas aeruginosa [16]) | MIC (Acinetobacter baumannii [17]) | MIC (Acinetobacter baumannii [28])
> 64 µg/mL: MIC (Candida albicans)
2 µg/mL: MIC (Pseudomonas aeruginosa [7]) | MIC (Pseudomonas aeruginosa [9]) | MIC (Acinetobacter baumannii [18]) | MIC (Acinetobacter baumannii [22]) | MIC (Acinetobacter baumannii [23]) | MIC (Acinetobacter baumannii [24]) | MIC (Acinetobacter baumannii [29]) | MIC (Acinetobacter baumannii [30])
> 25000 nM: GI50 [36]
< 0.06 µg/mL: MIC (Haemophilus influenzae) | MIC (Staphylococcus aureus [4]) | MIC (Staphylococcus aureus [5]) | MIC (Streptococcus pyogenes) | MIC (Streptococcus pneumoniae) | MIC (Enterococcus faecalis)
65.8 µM: solubility thermodynamic [34]
2 nM: IC50 (DNA gyrase subunit B)
0.25 µg/mL: MIC (Acinetobacter baumannii [20])
1.14 µg/mL: MIC (Pseudomonas aeruginosa [2])
16 µg/mL: MIC (Klebsiella pneumoniae) | MIC (Enterobacter cloacae)
0.5 µg/mL: MIC (Acinetobacter baumannii [3]) | MIC (Acinetobacter baumannii [19])
3 nM: IC50 [1]
0.57 µg/mL: MIC (Escherichia coli)
